# Screens from PubChem.
# CYP2C9 inhib = blocks human cytochrome P450 2C9; P11712; CYP2C9 Supersomes, luciferin-H conversion, luminescence; inhibition, % at 5 µM; actives 20% (n = 96,000);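 active = blocking of liver enzyme CYP2C9 beyond about 50% at 5 µM, limit read from the data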
# Target sequence (P11712 whole entry, looked up): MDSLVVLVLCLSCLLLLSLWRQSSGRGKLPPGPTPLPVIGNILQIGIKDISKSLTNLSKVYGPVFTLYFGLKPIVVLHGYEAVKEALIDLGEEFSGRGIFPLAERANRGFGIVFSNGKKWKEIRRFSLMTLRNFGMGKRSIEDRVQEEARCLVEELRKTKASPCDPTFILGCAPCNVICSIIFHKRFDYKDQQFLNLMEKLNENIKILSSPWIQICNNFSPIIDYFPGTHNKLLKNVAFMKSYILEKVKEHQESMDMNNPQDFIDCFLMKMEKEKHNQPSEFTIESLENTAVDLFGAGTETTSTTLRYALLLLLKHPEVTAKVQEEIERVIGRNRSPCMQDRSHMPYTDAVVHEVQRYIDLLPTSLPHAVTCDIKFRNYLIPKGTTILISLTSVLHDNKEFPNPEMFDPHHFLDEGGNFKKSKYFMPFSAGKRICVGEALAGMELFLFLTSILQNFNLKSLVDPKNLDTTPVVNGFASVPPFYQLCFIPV
# CYP2C19 activ = increases human CYP2C19 enzyme activity. recombinant CYP2C19, luciferin-H EGE luminescence; stronger effect = higher value; 0 = fully inhibited enzyme, 1 = untreated enzyme. P33261. activation factor at 5 µM. 96,000 tested, under 10 active;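 active = activation factor of at least 2 at 5 µM in the primary screen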;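 note: 0 = wells with 2.5 mM tranylcypromine and 1 = vehicle-only wells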
# Ecoli WT expand = growth inhibitors of E. coli BW25113 wild type; actives 0.15% (n = 98,000); OD600 absorbance; growth inhibition, % at 100 µM; AID 710;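 active = growth inhibition above about 50% at one test dose, limit read from the data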;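 note: growth measured after 20 h incubation at 37 °C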
# CYP2C19 inh = human CYP2C19 inhibition; actives 21% (n = 96,000); inhibition, % at 5 µM; CYP2C19 Supersomes, luciferin-H EGE luminescence, 30 min;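 active = CYP2C19 inhibition above a set limit at 5 µM in the primary screen, cut at about 50% in these data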;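 note: plate controls were negative control wells for no effect and 2.5 mM tranylcypromine positive control for full effect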
# tolC growth inh = growth inhibitors of E. coli BW25113 tolC mutant. OD615. growth inhibition, % at 10 µM (by protocol). actives 2.2% (n = 65,000). AID 573;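 active = growth inhibition at or above a cutoff equal to the mean over every tested compound plus 3 SD, cut at about 60% in these data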;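 note: growth measured after 20 h incubation at 37 °C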
#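 Doses: one dose of 10 µM final / Material: E. coli BW25113 ΔtolC::kan, tolC deletion mutant strain / Buffer or medium: LB with kanamycin 50 µg/mL / Evaluation: percent growth inhibition / Detection: optical density read at 615 nm / Incubation: 37 °C, 20 h exposure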
# CYP2C9 act = increases human cytochrome P450 2C9 activity. recombinant CYP2C9, luciferin-H conversion, luminescence; stronger effect = higher value; factor 1 = untreated enzyme, 0 = blocked. activation factor at 5 µM. actives 1.4% (n = 96,000);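 active = activation factor of 2 or more for CYP2C9 at a 5 µM dose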;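 note: 0 = sulfaphenazole-blocked wells and 1 = vehicle-only wells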
# * = called active by the depositor; / = no result shown. Hits are enriched below; roughly 29% of the tested compounds scored in any of these assays.
SMILES,CYP2C9 inhib,CYP2C19 activ,Ecoli WT expand,CYP2C19 inh,tolC growth inh,CYP2C9 act
O=[N+]([O-])c1cc(-c2nnc(C34CC5CC(CC(C5)C3)C4)o2)cc([N+](=O)[O-])c1,-8,1.1,-14,-7,/,1.1
COc1cccc(Cn2nnc3c(=O)[nH]c(C4CCCN(C(=O)c5ccccc5Cl)C4)nc32)c1 (stereo unspecified),83*,0.6,0,39,13,0.2
CCOC(=O)c1c(NC(=O)Cc2cccs2)sc(C(=O)N2CCCCC2)c1C,65*,0.3,1,65*,5,0.3
O=C(Nc1cnn(C23CC4CC(CC(C4)C2)C3)c1)c1cnn2c(C(F)(F)F)cc(-c3ccco3)nc12,78*,0.4,-14,65*,26,0.2
COC(=O)c1cn(CC(=O)NCc2ccco2)c2ccccc12,30,0.1,4,92*,-10,0.7
N#CCc1ccc(C(=O)c2ccccc2)s1,20,0.3,6,70*,/,0.8
Cc1ccc(C2=NN(S(C)(=O)=O)C(c3cccs3)C2)cc1 (stereo unspecified),44,0,-2,99*,/,0.6
O=[N+]([O-])c1ccc(Sc2ccccc2Cl)nc1,1,0.4,7,62*,/,1
COCCCNCCCCOc1c(Cl)cc(C)cc1Br,11,0.8,8,21,/,0.9
COc1cc(-c2nn3c(-c4ccco4)nnc3s2)cc(OC)c1OC,28,1,/,1,9,0.7
CC(C)N1C(=S)SC(C)(C)C1NO (stereo unspecified),-7,0.9,3,14,-9,1.1
COc1ccccc1N1CC(C(=O)OCC(=O)c2ccc(F)cc2)CC1=O (stereo unspecified),-64,0.7,-6,26,-9,1.6
CC(C)OCCCNC(=O)CCc1nc(-c2ccccc2)no1,3,0.8,-6,21,-5,1
COc1ccc(-c2nc(C#N)c(NCc3ccc(C)cc3)o2)cc1OC,53*,0.9,-15,15,-4,0.5
COC(=O)c1c(NC(=O)Cc2cccs2)sc2c1CCCC2,35,0.8,-14,22,70*,0.7
C=CCNc1nc(-c2ccccc2)c(C(=O)OCC)cc1C#N,25,0.7,5,26,/,0.8
CCOC(=O)CN(Cc1ccccc1)S(=O)(=O)c1ccc(NC(C)=O)cc1,-5,0.5,-7,48,11,1
O=C(CN1CCN(S(=O)(=O)c2ccc(Br)cc2)CC1)Nc1ccccc1F,37,0.2,-10,84*,12,0.6
CCCc1cc(C(=O)NCc2ccc(OC)cc2)no1,19,0.3,13,65*,-6,0.8
CCOc1ccc(Nc2cc(=O)oc3ccccc23)cc1,-89,0.9,-5,11,/,1.9
CCN(CC)C(=O)c1sc2nc(N3CCOCC3)c3c(c2c1N)CCCC3,52*,1,2,-2,/,0.5
CN1CCC(OC(=O)c2cccc(Br)c2)CC1,37,0.8,-3,20,/,0.6
COc1cccc(CN2CCN(CC(=O)Nc3ccccc3Cl)CC2)c1,35,0.6,20,41,4,0.6
Cc1ccccc1Cn1ccc(NC(=O)c2cnn3c(C(F)(F)F)cc(-c4ccco4)nc23)n1,61*,0.5,-10,48,22,0.4
O=C(O)CN=C(NS(=O)(=O)c1ccc(Cl)cc1)c1ccccc1,-4,1.1,3,-6,/,1
SMILES,CYP2C9 inhib,CYP2C19 activ,Ecoli WT expand,CYP2C19 inh,tolC growth inh,CYP2C9 act
CCN(CC)c1ccc(/C=N/N2CCN(Cc3cccc4ccccc34)CC2)c(O)c1,6,1,-20,0,/,0.9
O=C(NC1CCCCC1)c1cccc(Cn2cc(Cl)cn2)c1,12,1,3,3,/,0.9
Cc1cc(C)c(C(=O)OCCNC(=O)c2cccnc2)cc1C,71*,0.3,10,74*,11,0.3
COC(=O)/C(=C\Nc1ccc(Cl)c2ccccc12)c1ncc(C(F)(F)F)cc1Cl,76*,0.7,5,33,/,0.2
O=C(Nc1nccs1)C(=O)c1c[nH]c2ccccc12,18,0.4,-3,63*,/,0.8
CCOC(=O)/C(=N\Nc1ccc(OC)cc1)c1csc(Nc2ccccc2)n1,44,0.9,-14,11,/,0.6
COc1ccc(OC)c(-n2nnnc2SCC(=O)NCc2ccc3c(c2)OCO3)c1,60*,0.2,0,81*,16,0.4
CCOC(=O)c1ccc(N2CC(O)=C(c3nc4ccccc4c(=O)[nH]3)C2=N)cc1,-42,0.6,-7,41,12,1.4
Cc1ccc(Cn2c(N3CCCCCC3)nc3c2c(=O)[nH]c(=O)n3C)cc1,0,1,3,3,16,1
COC(=O)c1nn(-c2ccccc2)ccc1=O,5,0.9,8,5,/,1
